Compound activity deposited in PubChem BioAssay by Broad Institute.
Rows were chosen to be rich in hits. Some 2.3% of all compounds tested hit in one or more screens of this group.
CFTR F508del cor: CFTR F508del correction in bronchial cells; CFBE cells, YFP halide quenching; stimulated with forskolin plus potentiator P3; % fluorescence drop versus neutral controls; activity (quench increase), % at 7.58 µM; 350,000 compounds, 0.36% hits;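 active means mean added fluorescence quench of at least 8% versus neutral control, with both replicates also reaching 8%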;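 further: cells transiently co-express mutant CFTR-F508del with the halide-sensitive YFP; corrector assay measuring rescue of mutant channel to the surface after 24 h compound exposure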
Cneo AK release: causes C. neoformans cell lysis; lysis activity, % at 15 µM; 360,000 compounds, 0.2% hits; adenylate kinase release luminescence, 4 h; normalised: neutral wells 0, clomiphene wells 100;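 active means mean lysis activity across replicates of at least 80%, whatever share of replicates individually reach that level; inactive means mean lysis activity below 80%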
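Material: C. neoformans cells; Schedule: 4 h static compound exposure, 37 °C, read 1 h post-reagent; Measured by: adenylate kinase release luminescence; Read-out: signal increase indicating cell lysis; Controls: Clomiphene as positive lysis control.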
ERp5 block: inhibitors of human ERp5 | inhibition, % at 9.99 µM | 350,000 compounds, 0.05% hits | ERp5 insulin aggregation, absorbance 650 nm, 90 min | Q15084;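 active means mean replicate inhibition above about 25%, with every replicate also reaching it, limit read from the data, passing the limit was not always enough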
Target sequence (Q15084 whole entry, looked up): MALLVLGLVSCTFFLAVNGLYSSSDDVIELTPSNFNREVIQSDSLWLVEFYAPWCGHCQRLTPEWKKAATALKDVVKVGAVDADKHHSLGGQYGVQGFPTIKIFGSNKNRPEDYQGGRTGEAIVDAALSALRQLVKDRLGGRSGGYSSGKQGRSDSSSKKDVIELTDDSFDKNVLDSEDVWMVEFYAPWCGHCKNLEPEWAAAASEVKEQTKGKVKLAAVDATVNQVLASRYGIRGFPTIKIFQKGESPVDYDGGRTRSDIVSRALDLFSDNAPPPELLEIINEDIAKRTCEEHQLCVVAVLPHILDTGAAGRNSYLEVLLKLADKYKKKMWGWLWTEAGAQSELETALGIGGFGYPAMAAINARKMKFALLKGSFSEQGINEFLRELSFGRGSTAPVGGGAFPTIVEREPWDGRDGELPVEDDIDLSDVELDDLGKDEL
C2C12 statin: protects C2C12 myotubes from simvastatin toxicity | 330,000 compounds, 0.78% hits | rescue of ATP level, % at 7.49 µM | ATP luminescence, 48 h; scaled: DMSO 0, geranylgeraniol control 100;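 active means mean ATP rescue above about 67%, or every replicate alone reaching that limit, limit read from the data, passing the limit was not always enough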;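 further: myotubes were challenged with 10 µM simvastatin during compound exposure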
DENV2 CPE: inhibitors of DENV2 cytopathic effect; DENV2-infected cells, cytopathic effect rescue, plate reader; CPE inhibition, % at 9.99 µM; 350,000 compounds, 1.7% hits; AID 651640; in the data active means CPE inhibition above about 20%, passing the limit was not always enough; tested in BHK-21 cells
Of the large screens only hits and unclear results are named; the others gave an inactive call.

COc1ccc(NC(=O)Nc2ccc3c(c2)C(=O)N([C@@H](C)CO)C[C@@H](C)[C@@H](CN(C)S(=O)(=O)c2ccccc2)OCCCC[C@@H](C)O3)cc1	DENV2 CPE 66.4 (no result: C2C12 statin)
COc1ccc(S(=O)(=O)N(C)C[C@H]2OCCCC[C@H](C)Oc3ccc(NC(=O)Nc4c(C)noc4C)cc3C(=O)N([C@H](C)CO)C[C@@H]2C)cc1	DENV2 CPE 67.0
COc1ccc(S(=O)(=O)N(C)C[C@@H]2OCCCC[C@H](C)Oc3ccc(NC(=O)c4ccccc4)cc3C(=O)N([C@H](C)CO)C[C@@H]2C)cc1	DENV2 CPE 44.0 (no result: C2C12 statin)
C[C@@H]1CCCCO[C@H](CN(C)S(C)(=O)=O)[C@@H](C)CN([C@H](C)CO)C(=O)c2cc(NC(=O)Nc3ccc(F)cc3)ccc2O1	none (no result: Cneo AK release, C2C12 statin)
C[C@H](CO)N1C[C@H](C)[C@@H](CN(C)S(=O)(=O)c2ccccc2)OCCCC[C@H](C)Oc2ccc(NC(=O)Nc3ccc(F)cc3)cc2C1=O	DENV2 CPE 52.2 (no result: C2C12 statin)
Cc1noc(C)c1S(=O)(=O)N(C)C[C@@H]1OCCCC[C@@H](C)Oc2ccc(NC(=O)Cc3ccccc3)cc2C(=O)N([C@@H](C)CO)C[C@@H]1C	DENV2 CPE 52.3 (no result: Cneo AK release, C2C12 statin)
COc1ccc(S(=O)(=O)N(C)C[C@H]2OCCCC[C@H](C)Oc3ccc(NC(=O)Nc4c(C)noc4C)cc3C(=O)N([C@@H](C)CO)C[C@H]2C)cc1	none
COc1ccc(NC(=O)Nc2ccc3c(c2)C(=O)N([C@H](C)CO)C[C@@H](C)[C@@H](CN(C)S(=O)(=O)c2ccc(Cl)cc2)OCCCC[C@H](C)O3)cc1	Cneo AK release 96.3, DENV2 CPE 40.0 (no result: C2C12 statin)
C[C@H](CO)N1C[C@H](C)[C@@H](CN(C)S(C)(=O)=O)OCCCC[C@H](C)Oc2ccc(NC(=O)Nc3ccc(F)cc3)cc2C1=O	DENV2 CPE 26.3 (no result: ERp5 block, C2C12 statin)
C[C@@H]1CN([C@@H](C)CO)C(=O)c2cc(NC(=O)Nc3cccc4ccccc34)ccc2O[C@@H](C)CCCCO[C@@H]1CN(C)S(=O)(=O)c1ccc(F)cc1	DENV2 CPE 20.8
C[C@H](CO)N1C[C@H](C)[C@@H](CN(C)S(=O)(=O)c2ccccc2)OCCCC[C@H](C)Oc2ccc(N(C)C)cc2C1=O	C2C12 statin 91.6
O=C(Nc1ccc(C(F)(F)F)cc1)N[C@H]1CC[C@H](CC(=O)N2CCCCC2)O[C@H]1CO	none
CCCN(C)C[C@@H]1OCCCC[C@H](C)Oc2ccc(NC(=O)Cc3ccccc3)cc2C(=O)N([C@@H](C)CO)C[C@@H]1C	DENV2 CPE 35.4
CCCNC(=O)[C@@H]1[C@@H](CO)[C@@H]2Cn3c(ccc(-c4ccccc4F)c3=O)[C@H]1N2S(C)(=O)=O	none
C[C@@H]1CCCCO[C@H](CN(C)S(=O)(=O)c2ccccc2)[C@@H](C)CN([C@H](C)CO)C(=O)c2cc(NC(=O)Nc3ccccc3)ccc2O1	none (no result: C2C12 statin)
O=C(N[C@H]1CC[C@@H](CCNS(=O)(=O)c2ccc(F)cc2)O[C@H]1CO)c1cccc(F)c1	none
C[C@@H]1CCCCO[C@@H](CN(C)S(=O)(=O)c2ccccc2)[C@@H](C)CN([C@H](C)CO)C(=O)c2cc(NC(=O)Nc3ccc(F)cc3)ccc2O1	none (no result: C2C12 statin)
C[C@H](CO)N1C[C@H](C)[C@H](CN(C)S(=O)(=O)c2ccc(Cl)cc2)OCCCC[C@H](C)Oc2ccc(NC(=O)c3ccccc3)cc2C1=O	DENV2 CPE 21.4 (no result: C2C12 statin)
Cc1cc(C(=O)Nc2cccc3c2O[C@@H](CN(C)C(=O)Nc2ccccc2)[C@H](C)CN([C@H](C)CO)C3=O)n(C)n1	none
CO[C@H]1CN(C)C(=O)c2cc(NC(=O)C3CCCC3)ccc2OC[C@H](C)N(C)C[C@@H]1C	none
CN1c2ccc(-c3ccc(C#N)cc3)cc2[C@H]2[C@H](CCN2C(=O)NC2CCCC2)[C@@H]1CO	none
CC(C)C#Cc1cnc2c(c1)C(=O)N([C@@H](C)CO)C[C@H](C)[C@@H](CN(C)Cc1cccc(F)c1)O2	none
C[C@@H]1CCCCO[C@H](CN(C)S(=O)(=O)c2ccc(Cl)cc2)[C@@H](C)CN([C@H](C)CO)C(=O)c2cc(NC(=O)c3ccccc3)ccc2O1	none (no result: C2C12 statin)
C[C@@H]1CCCCO[C@@H](CN(C)S(C)(=O)=O)[C@H](C)CN([C@@H](C)CO)C(=O)c2cc(NC(=O)Cc3ccccc3)ccc2O1	DENV2 CPE 51.7
CN1C(=O)c2cc(NS(=O)(=O)c3ccc(F)cc3)ccc2OC[C@H]2O[C@H](CC(=O)O)CC[C@H]21	none
C[C@@H]1CN([C@@H](C)CO)C(=O)c2cc(C3=CCCC3)cnc2O[C@H]1CN(C)C(=O)Nc1cccc(F)c1	none (no result: Cneo AK release, ERp5 block, DENV2 CPE)
C[C@@H]1CCCCO[C@@H](CN(C)S(=O)(=O)c2ccccc2)[C@@H](C)CN([C@H](C)CO)C(=O)c2cc(NC(=O)Nc3ccccc3)ccc2O1	DENV2 CPE 65.5 (no result: C2C12 statin)
C[C@@H]1CN([C@H](C)CO)C(=O)c2cc(NC(=O)Cc3ccccc3)ccc2O[C@@H](C)CCCCO[C@@H]1CN(C)S(=O)(=O)c1ccc(F)cc1	none (no result: ERp5 block)
C[C@@H]1CCCCO[C@H](CN(C)S(C)(=O)=O)[C@H](C)CN([C@@H](C)CO)C(=O)c2cc(NC(=O)Cc3ccccc3)ccc2O1	none (no result: Cneo AK release, ERp5 block, DENV2 CPE)
C[C@@H]1CN([C@@H](C)CO)C(=O)c2cc(NC(=O)Cc3ccccc3)ccc2O[C@@H](C)CCCCO[C@@H]1CN(C)S(=O)(=O)c1ccc(F)cc1	C2C12 statin 101.0 (no result: ERp5 block)
COc1ccc(S(=O)(=O)N(C)C[C@@H]2OCCCC[C@H](C)Oc3ccc(NC(=O)NC(C)C)cc3C(=O)N([C@@H](C)CO)C[C@H]2C)cc1	DENV2 CPE 49.2 (no result: C2C12 statin)
CO[C@H]1CN(C)C(=O)c2cc(NC(=O)Nc3ccccc3)ccc2OC[C@H](C)N(C(=O)Nc2c(C)noc2C)C[C@@H]1C	none
Cc1ccccc1S(=O)(=O)NCC[C@H]1CC[C@@H](NC(=O)C2CCC2)[C@H](CO)O1	none
C[C@H]1CN([C@@H](C)CO)C(=O)c2cc(NC(=O)Nc3ccc(F)cc3)ccc2O[C@@H]1CN(C)S(C)(=O)=O	Cneo AK release 100.0
C[C@@H]1CN([C@@H](C)CO)C(=O)c2cc(NC(=O)Nc3ccc(F)cc3)ccc2O[C@@H](C)CCCCO[C@H]1CN(C)S(=O)(=O)c1ccccc1	Cneo AK release 100.7, DENV2 CPE 124.3 (no result: C2C12 statin)
COc1ccc(NC(=O)Nc2ccc3c(c2)C(=O)N([C@@H](C)CO)C[C@H](C)[C@@H](CN(C)S(=O)(=O)c2ccccc2)OCCCC[C@@H](C)O3)cc1	none (no result: C2C12 statin)
C[C@@H]1CCCCO[C@H](CN(C)S(=O)(=O)c2ccccc2)[C@H](C)CN([C@@H](C)CO)C(=O)c2cc(NC(=O)Nc3ccc(F)cc3)ccc2O1	none (no result: C2C12 statin)
